MC4R antag cAMP: blocks human MC4R cAMP signaling; P32245; inhibition, % at 6.5 µM; 360,000 tested, 0.48% active; MC4R-expressing cells, MTII-stimulated cAMP, LANCE TR-FRET; AID 540295;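 active = inhibition above its plate's cutoff, the mean of tested wells on that plate plus 3 SD, cut at about 29% in these data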;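 note: 0% = Melanotan II alone and 100% = Melanotan II plus saturating MCL0020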
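system = U2OS cells with stable human MC4R expression | also added = Melanotan II challenge after compound preincubation | dosing = one concentration, 6.5 µM nominal | incubation = compound 30 min, challenge 1 h, detection 1 h | measured by = TR-FRET with Eu-cAMP and labeled anti-cAMP, 671 nm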
TLR4-MyD88 BLA: blocks binding of human TLR4 to MyD88; O00206+Q99836; HeLa CL3-4 TLR4/MyD88 BLA complementation, FRET ratio; inhibition, % at 8.4 µM; 200,000 tested, 0.18% active; AID 861; in the data active = inhibition above about 25%;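 note: 0% = vehicle and 100% = reference inhibitor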
beta cell repl: MIN6 beta-cell proliferation induction. 330,000 tested, 0.29% active. MIN6 cells proliferation, ATPlite luminescence, 48 h; cells starved in 0.2% serum; 100% = growth in 10% serum. proliferation, % at 10 µM;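 active = compounds whose signal lies at least 3.5 SD above the mean of all wells on their plate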;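 note: 0% = DMSO-treated cells in low-serum medium and 100% = 10% serum control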
NOD2-RIPK2 inh: NOD2-RIPK2 protein interaction inhibition. CHO BLA complementation NOD2-RIPK2, CCF4 ratio. 360,000 tested, 0.38% active. inhibition, % at 4.98 µM. AID 624267; in the data active = inhibition above about 21%;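 note: 0% = vehicle only and 100% = reference blocker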
TLR9-MyD88 block: inhibitors of human TLR9-MyD88 binding; Q9NR96+Q99836; inhibition, % at 4.98 µM; 340,000 tested, 0.21% active; CHO BLA complementation TLR9-MyD88, CCF4 FRET ratio;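 active = inhibition above the mean over all tested compounds plus 3 SD, cut at about 21% in these data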;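 note: 0% = DMSO only wells and 100% = clavulanate BLA inhibitor control wells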
Target sequence (Q99836 whole entry, looked up): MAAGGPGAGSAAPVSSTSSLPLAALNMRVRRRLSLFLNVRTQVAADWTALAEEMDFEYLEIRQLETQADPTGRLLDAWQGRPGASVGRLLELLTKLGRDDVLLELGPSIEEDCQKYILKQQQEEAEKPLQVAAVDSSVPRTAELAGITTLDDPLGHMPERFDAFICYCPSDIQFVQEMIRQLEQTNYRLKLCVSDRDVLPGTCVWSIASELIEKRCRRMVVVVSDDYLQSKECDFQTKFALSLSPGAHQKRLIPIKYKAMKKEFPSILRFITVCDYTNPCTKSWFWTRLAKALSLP
Target sequence (Q9NR96 whole entry, looked up): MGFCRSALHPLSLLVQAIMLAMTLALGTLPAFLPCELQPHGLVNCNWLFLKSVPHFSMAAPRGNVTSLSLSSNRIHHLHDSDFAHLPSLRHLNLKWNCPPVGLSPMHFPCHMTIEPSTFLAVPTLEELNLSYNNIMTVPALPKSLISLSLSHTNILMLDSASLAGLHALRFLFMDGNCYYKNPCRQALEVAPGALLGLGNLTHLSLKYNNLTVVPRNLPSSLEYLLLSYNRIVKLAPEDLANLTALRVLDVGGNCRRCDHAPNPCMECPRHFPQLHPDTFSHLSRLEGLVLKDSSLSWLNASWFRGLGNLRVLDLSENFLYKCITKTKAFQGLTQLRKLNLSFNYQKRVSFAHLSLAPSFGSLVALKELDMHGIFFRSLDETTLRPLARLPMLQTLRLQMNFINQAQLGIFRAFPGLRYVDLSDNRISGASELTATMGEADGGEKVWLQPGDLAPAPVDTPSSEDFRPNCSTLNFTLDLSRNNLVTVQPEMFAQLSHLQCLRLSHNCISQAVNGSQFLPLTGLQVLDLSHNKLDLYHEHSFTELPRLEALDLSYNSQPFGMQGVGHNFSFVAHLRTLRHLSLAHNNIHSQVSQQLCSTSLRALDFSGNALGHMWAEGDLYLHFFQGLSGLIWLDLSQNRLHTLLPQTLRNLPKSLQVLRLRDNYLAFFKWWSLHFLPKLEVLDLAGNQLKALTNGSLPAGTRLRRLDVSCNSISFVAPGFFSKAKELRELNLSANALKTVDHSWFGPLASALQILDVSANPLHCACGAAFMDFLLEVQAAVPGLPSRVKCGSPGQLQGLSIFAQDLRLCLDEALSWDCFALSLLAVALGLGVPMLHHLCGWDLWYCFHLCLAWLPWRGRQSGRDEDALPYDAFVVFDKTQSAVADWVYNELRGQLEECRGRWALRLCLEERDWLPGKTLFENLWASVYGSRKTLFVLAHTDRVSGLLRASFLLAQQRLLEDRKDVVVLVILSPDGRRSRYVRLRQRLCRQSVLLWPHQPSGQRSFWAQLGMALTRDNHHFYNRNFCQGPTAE
MC4R barr agon: activates human MC4R beta-arrestin recruitment. U2OS MC4R beta-arrestin complementation, luminescence; percent of melanotan II response, DMSO zero. activation, % at 8.9 µM. P32245. 360,000 tested, 0.98% active;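 active = activation above a per-plate cutoff, the mean activation of sample wells on that plate plus 3 SD, cut at about 8% in these data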
NOD2 RIPK2 conf: confirmation of human NOD2-RIPK2 interaction inhibitors. shares compounds with NOD2-RIPK2 inh. CHO cells, NOD2-RIPK2 BLA complementation, CCF4 FRET. inhibition, % at 4.98 µM. 1,200 tested, 70% active;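 active = mean inhibition across replicates above a set limit taken from the earlier primary screen, cut at about 21% in these data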;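 note: 0% = DMSO-only wells and the high end = clavulanate BLA-blocked wells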
BLA counter: hits BLA reporter in NOD2-RIPK2 inhibitor counterscreen; shares compounds with NOD2-RIPK2 inh; CHO BLA reporter, CCF4 FRET ratio; inhibition, % at 4.98 µM; 1,200 tested, 57% active; AID 624371;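 active = mean inhibition above the low-control mean inhibition plus three low-control SD, cut at about 11% in these data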;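 note: 0% = DMSO only wells and 100% = clavulanate high control wells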
Numbers without * were called inactive; / = not tested or not shown; ! = not confirmed by another sample. Only some compounds are listed: those with a hit (about 2.1% of all), similar ones and a draw of the others.

SMILES	MC4R antag cAMP	TLR4-MyD88 BLA	beta cell repl	NOD2-RIPK2 inh	TLR9-MyD88 block	MC4R barr agon	NOD2 RIPK2 conf	BLA counter
COc1ccc(NC(=O)C(c2ccc(C(F)(F)F)cc2)n2c(=O)c(-c3cc4ccccc4[nH]3)nc3ccccc32)cc1 (configuration not stated)	/	/	/	41.1*	/	/	38.0*	63.8*
CCCCNc1c(-c2ccc(-c3cccc(Cl)c3)cc2)nc2ccccn12	22.6	/	-7.7	22.4*!	12.5	0.0	15.8	15.7*
COc1cccc(C=O)c1OCCCOc1cccc2cccnc12	-6.3	/	-3.0	5.4	-7.3	-0.1	/	/
Cc1ccc2nc(N3CCN(C=O)CC3)nc(-c3ccccc3)c2c1	0.7	8.8	0.7	25.5*	19.2	-0.7	29.4*	38.0*
O=C(Cc1cccc2ccccc12)N1CCCc2ccccc21	-1.5	9.7	-0.4	23.6*	-0.4	-1.3	10.7	6.1
COc1ccccc1NC(=O)C1CC(C)OC1=O (configuration not stated)	3.2	/	0.2	-5.5	-9.3	0.0	/	/
Cn1c(=O)c2c(O)c(C=Nc3ccc(F)cc3)c(=O)n(C)c2n(C)c1=O	/	/	1.7	/	/	/	/	/
Cc1sc2nc(-c3cccnc3)nc(Cl)c2c1-c1ccccc1	-9.7	-4.3	-2.8	-0.3	-1.6	0.8	/	/
Cc1sc2ncnc(N3CCC(C(=O)Nc4cc(C(F)(F)F)ccc4OCC(F)(F)F)CC3)c2c1C	11.8	/	/	-0.8	1.2	1.6	/	/
Cn1ccnc1C(=O)Cc1ccc([N+](=O)[O-])cc1	-2.7	/	1.2	-6.7	/	0.8	/	/
Cn1cnc([N+](=O)[O-])c1S(=O)(=O)Oc1cccc2ccccc12	-2.1	/	/	56.1*	14.7	-2.5	54.8*	1.3
O=C1OCCN1C(=O)[C@H]1[C@H](c2ccc(F)cc2)C(c2cccc(Cl)c2)=NN1c1ccc(Br)cc1	16.8	/	/	26.2*	-12.8	-2.3	14.7	48.1*
Cc1ccc(C(O)P(=O)(OCc2ccccc2)c2ccc(N(C)C)cc2)cc1 (configuration not stated)	0.2	/	-1.1	-12.1	-4.6	-0.2	/	/
Clc1ccc(/C=C/c2nc3ccccc3[nH]2)cc1	4.1	2.5	-6.1	5.0	2.0	0.4	/	/
COc1ccc(C=NNc2ccc([N+](=O)[O-])cc2S(=O)(=O)Nc2ccccc2C(=O)O)cc1OC	3.4	/	-2.8	27.0*	8.6	-3.7	36.1*	35.7*
COc1ccc(Nc2nc3ccccc3nc2-n2nc(C)cc2C)cc1	13.5	6.8	-3.8	1.5	0.1	-2.6	/	/
CCCn1cc(NC(=O)c2cc(-c3ccccc3)on2)cn1	0.9	4.8	-1.1	8.9	10.6	2.9	/	/
COC(=O)c1cccc(Cn2c(Cl)c(/C=N/Nc3ccccc3C)sc2=O)c1	-0.8	-2.5	/	38.5*	7.0	-3.6	5.5	-0.2
CC(=O)Nc1ccc(S(=O)(=O)NC2(C(F)(F)F)C(=O)Nc3c2c(=O)[nH]c(=O)n3Cc2cccnc2)cc1 (configuration not stated)	3.8	-17.7	-2.1	-7.7	-14.1	2.0	/	/
Cc1ccnc(NC(=O)CCC(=O)N(CC(=O)NCc2ccccc2)c2ccc3c(c2)OCO3)c1	10.0	2.0	0.3	32.2*	-2.6	1.7	-5.8	-4.8
Cc1ccc(NC(=O)Cn2sc3nc(C)cc(C)c3c2=O)c(Cl)c1	-5.3	/	-5.9	21.0*	9.3	-0.8	10.2	1.3
Cc1ccc(/C=N\NC(=O)CNC(=O)C23CC4CC(CC(C4)C2)C3)o1	-1.9	/	0.2	-14.8	-8.9	-0.7	/	/
COc1ccc(CNC(=O)CCCOc2cc(=O)n(C)c3ccccc23)cc1	12.7	10.0	-0.7	1.9	5.7	-1.2	/	/
COc1ccc(-c2cc(C#N)nc(Cl)n2)cc1	-26.4	/	-4.0	27.8*	5.9	-3.8	39.9*	-1.4
O=C(CN1C(=O)c2ccccc2S1(=O)=O)NCCSCc1cccc(Cl)c1	10.4	/	-1.6	28.7*	4.1	-1.1	1.6	-0.5
SMILES	MC4R antag cAMP	TLR4-MyD88 BLA	beta cell repl	NOD2-RIPK2 inh	TLR9-MyD88 block	MC4R barr agon	NOD2 RIPK2 conf	BLA counter
CCCCN(C)S(=O)(=O)c1cc2c3c(c1)CCC(=O)N3CCC2	10.5	/	-3.6	3.6	-2.4	-2.7	/	/
CCOc1ccc(CNC(=O)C2CCN(c3nnc(C)c4c(C)n(-c5ccc(C)cc5)nc34)CC2)cc1	-2.9	/	-4.6	35.9*	7.2	8.2	47.6*	18.9*
Cc1ccc(CNS(=O)(=O)c2c(C(=O)N3CCCCCC3)c(C)n(C)c2C)cc1	3.5	/	2.5	54.1*	3.2	-1.3	-1.3	0.0
S=c1[nH]nc(C2(c3ccccc3)CCCC2)o1	-3.1	/	-0.6	-1.2	3.1	-0.6	/	/
N#CC1(NC(=O)CSc2nnc(C3CC3)n2N)CCCCC1	7.6	/	/	1.8	-7.9	-0.7	/	/
CC(C)N=C(N)N=C(N)Nc1ccc(Cl)cc1	11.7	/	-7.9	1.8	-12.4	-1.0	/	/
O=c1ccc2cc(O)c(O)cc2o1	4.8	11.8	-1.4	22.8*	8.6	0.2	22.7*	36.5*
O=C1CC(C(=O)N2CCc3ccccc32)CN1c1cccc(C(F)(F)F)c1 (configuration not stated)	4.4	/	-2.5	0.7	5.3	2.4	/	/
O=c1[nH]c2cc3c(cc2cc1CN(Cc1nnnn1CC1CCCO1)C1CCCCC1)OCO3 (configuration not stated)	5.5	13.9	-3.3	22.2*	19.9	-0.7	4.5	0.5
O=C1c2cccc3c([N+](=O)[O-])ccc(c23)C(=O)N1O	4.2	/	-6.0	20.9*	9.4	-0.8	17.2	12.5*
O=C(Nc1ccc(N2CCCC2)cc1)c1cc(Cl)ccc1Cl	3.1	/	0.8	5.6	2.1	-1.0	/	/
CC1=C(C)/C(=N\OS(=O)(=O)c2ccc(C)cc2)C=CC1=O	16.5	-4.2	/	57.6*	2.8	1.1	54.4*	3.5
CNC[C@@H](CC1CCCCC1)NC[C@H](CC(C)C)NCCc1cccc(C(F)(F)F)c1	2.8	/	-8.1	21.4*	-5.2	6.2	27.6*	5.7
Cc1ccn(CC(=O)N2CCCC(N3CCN(c4ccc(F)cc4)CC3)C2)n1 (configuration not stated)	15.6	/	2.4	7.8	1.9	-1.3	/	/
COc1ccc(/C=N/NC(=O)c2cccc(C(=O)N/N=C/c3ccc(OC)c(OC)c3)n2)cc1OC	-3.7	/	1.9	-13.2	-26.4	-2.8	/	/
Cc1ccc(C2=NN(CC(=O)NCCC(C)C)C(=O)CC2)cc1	-1.0	/	1.9	-10.0	0.7	-1.9	/	/
O=S(=O)(/N=S1\CC=CCN1S(=O)(=O)c1ccccc1)c1ccccc1 (configuration not stated)	26.2	/	/	25.2*	10.8	-0.1	-10.4	-17.1

Assay outcomes deposited in PubChem by several laboratories.
